# Experimental data taken from ChEMBL document CHEMBL4699431, “Design and synthesis of substituted (1-(benzyl)-1H-1,2,3-triazol-4-yl)(piperazin-1-yl)methanone conjugates: study on their apoptosis inducing ability and tubulin polymerization inhibition” (RSC Med Chem, 2020).
# Tested on: MCF7
# Assay: Cytotoxicity against human MCF-7 cells assessed as reduction in cell viability incubated for 48 hrs by MTT assay
# Type: functional, cell-based
# Conditions: MCF7, 48 h
# Method in brief: (§1)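 Cells plated at 3000-4500 per well and treated after 24 h. DMSO stocks (20 mM) were diluted in medium to final DMSO <0.1%, twofold series […], 48 h. MTT (0.5 mg/mL) was added for 4 h, formazan dissolved in DMSO, absorbance read at 570 nm.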
row,SMILES,IC50 [µM]
1,O=C(c1cn(Cc2ccc(F)cc2)nn1)N1CCN(S(=O)(=O)c2ccccc2)CC1,> 30
2,O=C(c1cn(Cc2cccc(Oc3ccccc3)c2)nn1)N1CCN(S(=O)(=O)c2ccccc2)CC1,> 30
3,O=C(c1cn(Cc2ccc(I)cc2)nn1)N1CCN(S(=O)(=O)c2ccc(Cl)cc2)CC1,1.34
4,COc1cccc(Cn2cc(C(=O)N3CCN(S(=O)(=O)c4ccc(Br)cc4)CC3)nn2)c1,> 30
5,COc1ccc(S(=O)(=O)N2CCN(C(=O)c3cn(Cc4ccc(I)cc4)nn3)CC2)cc1,> 30
6,O=C(c1cn(Cc2ccc(F)cc2)nn1)N1CCN(S(=O)(=O)c2ccc(Br)cc2)CC1,> 30
7,COc1cccc(Cn2cc(C(=O)N3CCN(S(=O)(=O)c4ccc(C(C)(C)C)cc4)CC3)nn2)c1,> 30
8,O=C(c1cn(Cc2cccc(Oc3ccccc3)c2)nn1)N1CCN(S(=O)(=O)c2ccc(Cl)cc2)CC1,4.41
9,CC(C)(C)c1ccc(S(=O)(=O)N2CCN(C(=O)c3cn(Cc4ccccc4)nn3)CC2)cc1,> 30
10,COc1cccc(Cn2cc(C(=O)N3CCN(S(=O)(=O)c4ccccc4)CC3)nn2)c1,> 30
11,CC(C)(C)c1ccc(S(=O)(=O)N2CCN(C(=O)c3cn(Cc4cccc(Oc5ccccc5)c4)nn3)CC2)cc1,3.28
12,COc1ccc(S(=O)(=O)N2CCN(C(=O)c3cn(Cc4ccccc4)nn3)CC2)cc1,> 30
13,Cc1ccc(S(=O)(=O)N2CCN(C(=O)c3cn(Cc4ccc(F)cc4)nn3)CC2)cc1,> 30
14,COc1cccc(Cn2cc(C(=O)N3CCN(S(=O)(=O)c4ccc(Cl)cc4)CC3)nn2)c1,> 30

# Tested on: BT-474
# Assay: Cytotoxicity against human BT-474 cells assessed as reduction in cell viability incubated for 48 hrs by MTT assay
# Type: functional, cell-based
# Conditions: BT-474, 48 h
# Method in brief: as §1
row,SMILES,IC50 [µM]
1,O=C(c1cn(Cc2ccc(F)cc2)nn1)N1CCN(S(=O)(=O)c2ccccc2)CC1,> 30
2,O=C(c1cn(Cc2cccc(Oc3ccccc3)c2)nn1)N1CCN(S(=O)(=O)c2ccccc2)CC1,> 30
3,O=C(c1cn(Cc2ccc(I)cc2)nn1)N1CCN(S(=O)(=O)c2ccc(Cl)cc2)CC1,4.96
4,COc1cccc(Cn2cc(C(=O)N3CCN(S(=O)(=O)c4ccc(Br)cc4)CC3)nn2)c1,> 30
5,COc1ccc(S(=O)(=O)N2CCN(C(=O)c3cn(Cc4ccc(I)cc4)nn3)CC2)cc1,> 30
6,O=C(c1cn(Cc2ccc(F)cc2)nn1)N1CCN(S(=O)(=O)c2ccc(Br)cc2)CC1,> 30
7,COc1cccc(Cn2cc(C(=O)N3CCN(S(=O)(=O)c4ccc(C(C)(C)C)cc4)CC3)nn2)c1,> 30
8,O=C(c1cn(Cc2cccc(Oc3ccccc3)c2)nn1)N1CCN(S(=O)(=O)c2ccc(Cl)cc2)CC1,1.96
9,CC(C)(C)c1ccc(S(=O)(=O)N2CCN(C(=O)c3cn(Cc4ccccc4)nn3)CC2)cc1,> 30
10,COc1cccc(Cn2cc(C(=O)N3CCN(S(=O)(=O)c4ccccc4)CC3)nn2)c1,> 30
11,CC(C)(C)c1ccc(S(=O)(=O)N2CCN(C(=O)c3cn(Cc4cccc(Oc5ccccc5)c4)nn3)CC2)cc1,3.89
12,COc1ccc(S(=O)(=O)N2CCN(C(=O)c3cn(Cc4ccccc4)nn3)CC2)cc1,> 30
13,Cc1ccc(S(=O)(=O)N2CCN(C(=O)c3cn(Cc4ccc(F)cc4)nn3)CC2)cc1,> 30
14,COc1cccc(Cn2cc(C(=O)N3CCN(S(=O)(=O)c4ccc(Cl)cc4)CC3)nn2)c1,> 30

# Tested on: NCI-H460
# Assay: Cytotoxicity against human NCI-H460 cells assessed as reduction in cell viability incubated for 48 hrs by MTT assay
# Type: functional, cell-based
# Conditions: NCI-H460, 48 h
# Method in brief: as §1
row,SMILES,IC50 [µM]
1,O=C(c1cn(Cc2ccc(F)cc2)nn1)N1CCN(S(=O)(=O)c2ccccc2)CC1,> 30
2,O=C(c1cn(Cc2cccc(Oc3ccccc3)c2)nn1)N1CCN(S(=O)(=O)c2ccccc2)CC1,> 30
3,O=C(c1cn(Cc2ccc(I)cc2)nn1)N1CCN(S(=O)(=O)c2ccc(Cl)cc2)CC1,2.25
4,COc1cccc(Cn2cc(C(=O)N3CCN(S(=O)(=O)c4ccc(Br)cc4)CC3)nn2)c1,> 30
5,COc1ccc(S(=O)(=O)N2CCN(C(=O)c3cn(Cc4ccc(I)cc4)nn3)CC2)cc1,> 30
6,O=C(c1cn(Cc2ccc(F)cc2)nn1)N1CCN(S(=O)(=O)c2ccc(Br)cc2)CC1,> 30
7,COc1cccc(Cn2cc(C(=O)N3CCN(S(=O)(=O)c4ccc(C(C)(C)C)cc4)CC3)nn2)c1,> 30
8,O=C(c1cn(Cc2cccc(Oc3ccccc3)c2)nn1)N1CCN(S(=O)(=O)c2ccc(Cl)cc2)CC1,5.68
9,CC(C)(C)c1ccc(S(=O)(=O)N2CCN(C(=O)c3cn(Cc4ccccc4)nn3)CC2)cc1,> 30
10,COc1cccc(Cn2cc(C(=O)N3CCN(S(=O)(=O)c4ccccc4)CC3)nn2)c1,> 30
11,CC(C)(C)c1ccc(S(=O)(=O)N2CCN(C(=O)c3cn(Cc4cccc(Oc5ccccc5)c4)nn3)CC2)cc1,5.05
12,COc1ccc(S(=O)(=O)N2CCN(C(=O)c3cn(Cc4ccccc4)nn3)CC2)cc1,> 30
13,Cc1ccc(S(=O)(=O)N2CCN(C(=O)c3cn(Cc4ccc(F)cc4)nn3)CC2)cc1,> 30
14,COc1cccc(Cn2cc(C(=O)N3CCN(S(=O)(=O)c4ccc(Cl)cc4)CC3)nn2)c1,> 30

# Tested on: HaCaT
# Assay: Cytotoxicity against human HaCaT cells assessed as reduction in cell viability incubated for 48 hrs by MTT assay
# Type: functional, cell-based
# Conditions: not given
# Method in brief: as §1
row,SMILES,IC50 [µM]
1,O=C(c1cn(Cc2ccc(F)cc2)nn1)N1CCN(S(=O)(=O)c2ccccc2)CC1,> 30
2,O=C(c1cn(Cc2cccc(Oc3ccccc3)c2)nn1)N1CCN(S(=O)(=O)c2ccccc2)CC1,> 30
3,O=C(c1cn(Cc2ccc(I)cc2)nn1)N1CCN(S(=O)(=O)c2ccc(Cl)cc2)CC1,2.22
4,COc1cccc(Cn2cc(C(=O)N3CCN(S(=O)(=O)c4ccc(Br)cc4)CC3)nn2)c1,> 30
5,COc1ccc(S(=O)(=O)N2CCN(C(=O)c3cn(Cc4ccc(I)cc4)nn3)CC2)cc1,> 30
6,O=C(c1cn(Cc2ccc(F)cc2)nn1)N1CCN(S(=O)(=O)c2ccc(Br)cc2)CC1,> 30
7,COc1cccc(Cn2cc(C(=O)N3CCN(S(=O)(=O)c4ccc(C(C)(C)C)cc4)CC3)nn2)c1,> 30
8,O=C(c1cn(Cc2cccc(Oc3ccccc3)c2)nn1)N1CCN(S(=O)(=O)c2ccc(Cl)cc2)CC1,2.96
9,CC(C)(C)c1ccc(S(=O)(=O)N2CCN(C(=O)c3cn(Cc4ccccc4)nn3)CC2)cc1,> 30
10,COc1cccc(Cn2cc(C(=O)N3CCN(S(=O)(=O)c4ccccc4)CC3)nn2)c1,> 30
11,CC(C)(C)c1ccc(S(=O)(=O)N2CCN(C(=O)c3cn(Cc4cccc(Oc5ccccc5)c4)nn3)CC2)cc1,4.34
12,COc1ccc(S(=O)(=O)N2CCN(C(=O)c3cn(Cc4ccccc4)nn3)CC2)cc1,> 30
13,Cc1ccc(S(=O)(=O)N2CCN(C(=O)c3cn(Cc4ccc(F)cc4)nn3)CC2)cc1,> 30
14,COc1cccc(Cn2cc(C(=O)N3CCN(S(=O)(=O)c4ccc(Cl)cc4)CC3)nn2)c1,> 30

# Tested on: HeLa
# Assay: Cytotoxicity against human HeLa cells assessed as reduction in cell viability incubated for 48 hrs by MTT assay
# Type: functional, cell-based
# Conditions: not given
# Method in brief: as §1
row,SMILES,IC50 [µM]
1,O=C(c1cn(Cc2ccc(F)cc2)nn1)N1CCN(S(=O)(=O)c2ccccc2)CC1,> 30
2,O=C(c1cn(Cc2cccc(Oc3ccccc3)c2)nn1)N1CCN(S(=O)(=O)c2ccccc2)CC1,> 30
3,O=C(c1cn(Cc2ccc(I)cc2)nn1)N1CCN(S(=O)(=O)c2ccc(Cl)cc2)CC1,5.74
4,COc1cccc(Cn2cc(C(=O)N3CCN(S(=O)(=O)c4ccc(Br)cc4)CC3)nn2)c1,> 30
5,COc1ccc(S(=O)(=O)N2CCN(C(=O)c3cn(Cc4ccc(I)cc4)nn3)CC2)cc1,> 30
6,O=C(c1cn(Cc2ccc(F)cc2)nn1)N1CCN(S(=O)(=O)c2ccc(Br)cc2)CC1,> 30
7,COc1cccc(Cn2cc(C(=O)N3CCN(S(=O)(=O)c4ccc(C(C)(C)C)cc4)CC3)nn2)c1,> 30
8,O=C(c1cn(Cc2cccc(Oc3ccccc3)c2)nn1)N1CCN(S(=O)(=O)c2ccc(Cl)cc2)CC1,8.61
9,CC(C)(C)c1ccc(S(=O)(=O)N2CCN(C(=O)c3cn(Cc4ccccc4)nn3)CC2)cc1,> 30
10,COc1cccc(Cn2cc(C(=O)N3CCN(S(=O)(=O)c4ccccc4)CC3)nn2)c1,> 30
11,CC(C)(C)c1ccc(S(=O)(=O)N2CCN(C(=O)c3cn(Cc4cccc(Oc5ccccc5)c4)nn3)CC2)cc1,3.7
12,COc1ccc(S(=O)(=O)N2CCN(C(=O)c3cn(Cc4ccccc4)nn3)CC2)cc1,> 30
13,Cc1ccc(S(=O)(=O)N2CCN(C(=O)c3cn(Cc4ccc(F)cc4)nn3)CC2)cc1,> 30
14,COc1cccc(Cn2cc(C(=O)N3CCN(S(=O)(=O)c4ccc(Cl)cc4)CC3)nn2)c1,> 30
